Published values from different studies.
Lines come from different studies, so protocols differ.
rep main protease: Replicase polyprotein 1ab, main protease (rep, Porcine epidemic diarrhea virus, UniProt P0C6Y4)
SLC6A4: Sodium-dependent serotonin transporter (SLC6A4, Homo sapiens, UniProt P31645)
rep papain-like protease: Replicase polyprotein 1ab, papain-like protease (rep, Porcine epidemic diarrhea virus, UniProt P0C6Y4)

COc1cc(CNC(=O)c2ccc(N(C)C)cc2)cc(Br)c1OC  inhibition (rep main protease; enzyme activity, inhibitor, FRET; 10 µM): 32.3%
CCOC(=O)[C@@]12C[C@@H]1[C@@H](n1cnc3c(NCCCCCc4ccccc4)nc(C#Cc4ccc(Cl)s4)nc31)[C@H](O)[C@@H]2O  inhibition (SLC6A4; ligand displacement, radioligand; 10 µM): -14%
Cc1ccccc1C(=O)NCc1cc(O)c(O)c(Br)c1  inhibition (rep papain-like protease; enzyme activity, inhibitor, FRET; 10 µM): 115%
CSc1nc(NCCC2CC2)c2ncn([C@H]3[C@H](O)[C@H](O)[C@@H]4C[C@@H]43)c2n1  inhibition (SLC6A4; ligand displacement, radioligand; 10 µM): 17%
C1=C/COCc2cc(ccc2OCCN2CCCC2)Nc2nccc(n2)-c2cccc(c2)COC/1  remaining binding (Rhodopsin kinase GRK7 (GRK7, Homo sapiens, UniProt Q8WTQ7); binding; 0.1 µM): 86%
COc1cc(-c2cc(C(C)=O)n3ccccc23)cc(OC)c1Cn1ccnc1  ΔTm (Bromodomain adjacent to zinc finger domain protein 2B, bromodomain (BAZ2B, Homo sapiens, UniProt Q9UIF8); thermal stability, DSF): 1.6 °C
O=C(NCc1cc(O)c(O)c(Br)c1)c1ccc(Cl)nc1  inhibition (rep main protease; enzyme activity, inhibitor, FRET; 10 µM): 6.11%
O[C@@H]1[C@H](O)[C@@H]2C[C@@H]2[C@H]1n1cnc2c(NCCC3CC3)ncnc21  inhibition (SLC6A4; ligand displacement, radioligand; 10 µM, cell membranes): 14%
COc1ccc(C(=O)NCc2cc(O)c(O)c(Br)c2)cc1OC  inhibition (rep main protease; enzyme activity, inhibitor, FRET; 10 µM): 74.7%
Cc1cc(O)c(-c2ccc([C@@H](C)CN(C)C)cc2)c2c1[nH]c(=O)c1sccc12  inhibition (Mitogen-activated protein kinase kinase kinase 20 (MAP3K20, Homo sapiens, UniProt Q9NYL2); enzyme activity, inhibitor; 0.1 µM): -2.95%
CCOC(=O)[C@@]12C[C@@H]1[C@@H](n1ccc3c(NCCCCCc4ccccc4)nc(C#Cc4ccccc4)nc31)[C@H](O)[C@@H]2O  inhibition (SLC6A4; ligand displacement, radioligand; 10 µM): 29%
CN1CCc2cccc3c2[C@H]1Cc1ccc(O)c(O)c1-3  Emax (D(1A) dopamine receptor (DRD1, Homo sapiens, UniProt P21728); cAMP, agonist): ~100%
CCOC(=O)[C@@]12C[C@@H]1[C@@H](n1cnc3c(Nc4ccccc4)nc(C#Cc4ccc(Cl)s4)nc31)[C@H](O)[C@@H]2O  inhibition (SLC6A4; ligand displacement, radioligand; 10 µM): 20%
O=C(NCc1cc(O)c(O)c(Br)c1)c1ccc2ccccc2c1  inhibition (rep papain-like protease; enzyme activity, inhibitor, FRET; 10 µM): 19.4%
O=C(O)c1cccc(-c2noc(-c3ccccc3F)n2)c1  kon (Flavin reductase (NADPH) (BLVRB, Homo sapiens, UniProt P30043); binding, SPR): 3060 M⁻¹ s⁻¹
COc1cc(CNC(=O)c2ccc(OC(F)(F)F)cc2)cc(Br)c1OC  inhibition (rep papain-like protease; enzyme activity, inhibitor, FRET; 10 µM): 10.8%
N#CC[C@@]12C[C@@H]1[C@@H](n1cnc3c(NCCCCCCc4ccccc4)nc(I)nc31)[C@H](O)[C@@H]2O  inhibition (SLC6A4; ligand displacement, radioligand; 10 µM): 56%
CCCCC(=O)Nc1ccc(-c2ccc3ncn(CCC)c(=O)c3c2)cn1  remaining binding (BDNF/NT-3 growth factors receptor (NTRK2, Homo sapiens, UniProt Q16620); binding, competition with immobilised ligand; 0.5 µM): 100%
